Results from different studies.
Lines come from different studies, so protocols differ.
CDK2: Cyclin-dependent kinase 2 (CDK2, Homo sapiens, UniProt P24941)
CDK2 with cyclin E: Cyclin-dependent kinase 2, with cyclin E (CDK2, Homo sapiens, UniProt P24941)
CDK2 with cyclin E1: Cyclin-dependent kinase 2, with cyclin E1 (CDK2, Homo sapiens, UniProt P24941)
CDK2 with cyclin A: Cyclin-dependent kinase 2, with cyclin A (CDK2, Homo sapiens, UniProt P24941)

`OCc1c(-c2ccc(F)cc2)nc2sc3c(n12)CCCC3` has an IC50 of 19 µM (CDK2; enzyme activity, inhibitor, mobility shift).
`CN(C)CCNc1nc2ccccc2c2[nH]c3ccccc3c12` gave an IC50 of 70 µM (CDK2 with cyclin E; enzyme activity, inhibitor, radiometric).
For `c1ccc(CNc2ncnc3nc[nH]c23)cc1`, the IC50 was about 1 µM (Cyclin-dependent kinase 2, with cyclin A (CDK2, Homo sapiens, UniProt P24941, F80G); enzyme activity, inhibitor, radiometric).
`CN(C)CCNS(=O)(=O)c1ccc(N/C=C2\C(=O)Nc3ccccc32)cc1` has a Kd of 1.06 µM (CDK2; binding).
With `O=c1cc(-c2ccccc2)oc2ccc3ccccc3c12` the IC50 was over 10 µM (CDK2 with cyclin E1; enzyme activity, inhibitor, ADP detection).
`O=C(Nc1cc(C2CCCCC2)[nH]n1)c1ccc(Br)cc1` gave a Kd of over 100 µM (CDK2; thermal stability, DSF).
`CN(C)CCNC1=Nc2ccccc2-c2[nH]c3ccccc3c2C1` gave an IC50 of 73 µM (CDK2 with cyclin E; enzyme activity, inhibitor, radiometric).
For `COc1c(C(=O)/C=C(\O)c2ccccc2)ccc2occc12`, the IC50 was over 100 µM (CDK2 with cyclin E1; enzyme activity, inhibitor, ADP detection).
The Kd of `Cc1cc(Nc2cc3ncccc3c(N[C@@H]3C[C@H]4CC[C@@H](C3)N4CCC#N)n2)n[nH]1` is reported as 0.75 µM (CDK2; binding, competition with immobilised ligand).
The IC50 of `C=CC(=O)Nc1ccc(N2CCC[C@@H](Nc3ncc(Cl)c(-c4c[nH]c5ccccc45)n3)C2)c(F)c1` is reported as 4.02 µM (CDK2 with cyclin A; enzyme activity, inhibitor, FRET).
With `CN1CCC(c2c(O)cc(O)c3c(=O)cc(-c4ccccc4)oc23)C(O)C1` (centres unmarked) the IC50 was 0.196 µM (CDK2 with cyclin A; enzyme activity, inhibitor).
With `COc1cccc(OC)c1CNC(=O)c1ccc2c(c1)C(=NNc1ccc(S(N)(=O)=O)cc1)C(=O)N2` the Kd was 0.0226 µM (CDK2; binding).
With `O=S(=O)(/C=C/c1ccc(C(F)(F)F)cc1)c1ccc(-c2csc(-c3ccccc3)n2)cc1` the IC50 was 26 µM (CDK2; enzyme activity, inhibitor, mobility shift).
The IC50 of `C=CC(=O)Nc1ccc(O[C@@H]2CCC[C@@H](Nc3ncc(Cl)c(-c4c[nH]c5ccccc45)n3)C2)cc1` is reported as over 10 µM (CDK2 with cyclin A; enzyme activity, inhibitor, FRET).
